Results reported in paper PMC13435124 (The FASEB Journal, 2026).
“Also recorded” adds a separate entry of the source. Where two headings read alike, the source gives them in different places. Marks after values point to notes of the source that are not given here.

Legend:
[1] = test system: HMOX1 in N2a-APPswe cells; experiment: HMOX1 protein levels, western blot; format: cell-based, mouse; settings: 250 μM, 24 h, vs control
How it was run: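 N2a-APPswe cells treated 24 h with test compound at 250 μM. HMOX1 detected by western blot after milk blocking 1 h RT; anti-HMOX1 1:1000 in 5% BSA/TBS-T overnight at 4°C, then HRP secondary 1 h RT.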

BV-2 cells = experiment: Nrf2 silencing; format: cell-based, mouse; settings: BV-2, Iso + LPS
[2] = test system: BV-2 cells exposed to LPS; experiment: Nos2 and Il-1β mRNA in LPS-stimulated microglia, real-time RT-PCR; format: cell-based, mouse; settings: BV-2, 250 μM, LPS 50 ng/mL, 18 h
How it was run: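 BV-2 cells given test compound at 250 μM, LPS 50 ng/mL added 30 min later, incubated 18 h. Nos2 and Il-1β mRNA measured by real-time RT-PCR. Mean ± SEM of four independent experiments, relative to untreated control.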

[3] = test system: BV-2 cells exposed to LPS; experiment: iNOS and pro-IL-1β protein in LPS-stimulated microglia, western blot; format: cell-based, mouse; settings: BV-2, 250 μM, LPS 50 ng/mL, 24 h
How it was run: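 BV-2 cells given test compound at 250 μM, LPS 50 ng/mL added 30 min later, for 24 h. iNOS and pro-IL-1β protein measured by western blot. Mean ± SEM of four independent experiments, relative to untreated control.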

[4] = test system: AKT/GSK3β signaling in N2a-APPswe cells; experiment: AKT and GSK3β phosphorylation, western blot; format: cell-based, mouse; settings: 250 μM, 30 min
How it was run: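 Murine N2a-APPswe cells exposed to test compound at 250 μM for 5, 15 or 30 min; basal pAKT in untreated N2a-wt and N2a-APPswe read at 30 min. Protein by BCA; lysates denatured 5 min at 95°C. Membranes blocked 1 h RT in 5% BSA for phospho-proteins, primaries 1:1000 overnight at 4°C, HRP secondaries 1 h RT.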

[5] = Pharmacokinetics after intranasal administration; format: in vivo, mouse; settings: for Kp: B6C3F1, mouse, inhaled or intranasal, 100 mg/kg; for AUC t / AUCinf: WT mice
How it was run: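 WT B6C3F1 mice (25–30 g), acclimatised ≥7 days with food and water ad libitum, given test compound intranasally at 100 mg/kg. Plasma, brain and lung sampled at 5, 15, 30, 60, 120 and 180 min; n = 4. AUCt and AUCinf derived from concentration–time profiles.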

APP/PS1 male mice [6] = experiment: Aβ40 and Aβ42 levels in cortex, hippocampus and plasma; format: in vivo, mouse; settings: 11-month-old APP/PS1 males, 100 mg/kg, 1 month
How it was run: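 APP/PS1 and WT littermate males aged 10 months, randomised to groups of n = 5. PBS vehicle or test compound at 100 mg/kg given intranasally for 1 month. At 11 months, Aβ40 and Aβ42 measured in cortex, hippocampus and plasma; plasma Aβ42/Aβ40 ratio derived. Mean ± SEM of five animals.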

WT and APP/PS1 male mice [7] = experiment: Hippocampal gene expression, real-time RT-PCR; format: in vivo, mouse
How it was run: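 Hippocampi of 11-month-old WT and APP/PS1 males after 1 month of intranasal PBS or test compound at 100 mg/kg. hAPP, Bace1, Il-1β, Iba1, Trem2, Hmox1, Ppargc1α and Bdnf mRNA measured by real-time RT-PCR.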

[8] = test system: BV-2 cells exposed to LPS; experiment: Nitric oxide production; format: cell-based, mouse; settings: BV-2, 250 μM, LPS 50 ng/mL, 24 h
How it was run: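 BV-2 microglia given test compound at 250 μM, then LPS 50 ng/mL 30 min later, for 24 h. Nitrite measured in supernatants by Griess assay at 550 nm against a sodium nitrite standard curve. Mean ± SEM of four independent experiments, relative to untreated control.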

APP/PS1 female mice = experiment: Behavioral tests in 6-month-old females; format: in vivo, mouse; settings: intranasal 50 mg/kg, 1 month
[9] = cited from earlier work; for dose-normalized AUC t in plasma: oral
WT and APP/PS1 male mice [10] = experiment: Body weight and metabolic parameters of 11-month-old males; format: in vivo, mouse; settings: 1 month
APP/PS1 male mice [11] = experiment: Fear conditioning test; format: in vivo, mouse; settings: 100 mg/kg, 1 month
How it was run: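 10-month-old males, n = 5 per group, given intranasal PBS or test compound at 100 mg/kg for 1 month. Day 1: paired auditory–shock stimuli, return to cage 1 min after last pair. Day 2: freezing scored 5 min in context A. Day 3: altered context B, freezing scored 3 min, then 3 min with auditory cue.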

WT female mice = experiment: Safety: histopathology and serum biochemistry after 1 month intranasal dosing; format: in vivo, mouse; settings: intranasal 100 mg/kg
How it was run: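 11-month-old WT females given intranasal PBS or test compound at 100 mg/kg for 1 month. Histopathology of heart, hippocampus, lung, liver and kidney. Serum GOT, GGT, ALP, albumin, creatinine and urea reported as mg/dL or IU/L.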

[12] = APP/PS1 + Iso vs APP/PS1, 100 mg/kg, 1 month
[13] = APP/PS1 males, 100 mg/kg, 1 month
[14] = WT and APP/PS1 males, 100 mg/kg, 1 month, not significant

**Q.** What does the source list for `CC=Cc1ccc(O)c(OC)c1` [Iso, 2‐methoxy‐4‐(prop‐1‐en‐1‐yl) phenol]?
**A.** HMOX1 protein levels [1]: significant increase; Iso-induced NO decrease in siGAPDH- or siNeg-transfected cells (BV-2 cells): not affected; Iso-induced NO decrease in siNrf2-transfected cells (BV-2 cells): reversed; LPS-induced Il-1β gene expression [2]: reduced; LPS-induced Nos2 gene expression [2]: reduced; LPS-induced iNOS protein levels [3]: reduced; LPS-induced pro-IL-1β protein levels [3]: reduced; AKT phosphorylated levels [4]: AKT activation; GSK3β phosphorylated (Ser9) levels [4]: GSK3β inactivation; Kp ([5]; brain and plasma): 0.23; Kp ([5]; lung and plasma): 6.73; AUC t ([5]; brain, intranasal 100 mg/kg): 140.87 ^c μg.min/g; AUCinf ([5]; brain, intranasal 100 mg/kg): 142.15 ^c μg.min/g; dose-normalized AUC t in plasma ([5]; intranasal 100 mg/kg, mice): 5.99 µg·min/mL/kg; dose-normalized AUCinf in plasma ([5]; intranasal 100 mg/kg, mice): 6.04 µg·min/mL/kg; AUC t ([5]; lung, intranasal 100 mg/kg): 4030.85 ^c μg.min/g; AUCinf ([5]; lung, intranasal 100 mg/kg): 4091.75 ^c μg.min/g; cortex Aβ40 levels (APP/PS1 male mice [6]): no alterations observed; cortex Aβ42 levels (APP/PS1 male mice [6]): no alterations observed; hippocampus Aβ40 levels (APP/PS1 male mice [6]): no alterations observed; hippocampus Aβ42 levels (APP/PS1 male mice [6]): no alterations observed; plasma Aβ40 levels (APP/PS1 male mice [6]): decreased; plasma Aβ42 levels (APP/PS1 male mice [6]): decreased; plasma Aβ42/Aβ40 ratio (APP/PS1 male mice [6]; not significant): partial increase; decrease in Bdnf gene of APP/PS1 mice (WT and APP/PS1 male mice [7]; [12]): reversed; reduction in Ppargc1α mRNA levels of APP/PS1 mice (WT and APP/PS1 male mice [7]; [12]): reversed; Iba1 expression in hippocampus (WT and APP/PS1 male mice [7]; [13]): increased; h-APP gene expression in hippocampus (WT and APP/PS1 male mice [7]; [13]): not affected; increase in Trem2 gene expression (trend) (WT and APP/PS1 male mice [7]; [13]): 1.6 fold; reduction of Bace1 mRNA levels (WT and APP/PS1 male mice [7]; Iso-treated 11-month-old animals, 100 mg/kg, not significant): ~ 4 fold; Bace1 mRNA levels in hippocampus (WT and APP/PS1 male mice [7]; [14]): clear tendency toward a reduction; Il1β mRNA levels in hippocampus (WT and APP/PS1 male mice [7]; [14]): clear tendency toward a reduction; also recorded: markedly reduced; Trem2 mRNA levels in hippocampus (WT and APP/PS1 male mice [7]; WT males, 100 mg/kg, 1 month): decreased; Hmox1 expression in hippocampus (WT and APP/PS1 male mice [7]; both WT and APP/PS1 males, 100 mg/kg, 1 month): increased; LPS-triggered nitrite production [8]: significantly decreased; behavior (hot plate, open field, fear conditioning) (APP/PS1 female mice): no relevant behavioral alterations were observed; alpha half-life distribution time ([9]; after intravenous dosing): 7 to 10 min; steady-state apparent volume of distribution ([9]; after intravenous dosing): 11 to 25.2 L/kg; dose-normalized AUCinf in plasma ([9]; intravenous 35 mg/kg, mice): 6.76 µg·min/mL/kg; dose-normalized AUC t in plasma ([9]; first listed of doses 35, 70 and 140 mg/kg, mice): 1.91 µg·min/mL/kg; dose-normalized AUC t in plasma ([9]; second listed of doses 35, 70 and 140 mg/kg, mice): 1.68 µg·min/mL/kg; dose-normalized AUC t in plasma ([9]; third listed of doses 35, 70 and 140 mg/kg, mice): 1.45 µg·min/mL/kg; triglycerides (WT and APP/PS1 male mice [10]; 11-month-old APP/PS1 males, 100 mg/kg): reduction; adipose tissue weight (WT and APP/PS1 male mice [10]; 11-month-old WT and APP/PS1 males, 100 mg/kg): trend toward a decrease; decrease in body weight (WT and APP/PS1 male mice [10]; 11-month-old males, intranasal 100 mg/kg): < 15%; % of freezing, contextual memory (day 2) (APP/PS1 male mice [11]; APP/PS1 males): clear but not significant increase; associative memory (day 3) (APP/PS1 male mice [11]; males): no differences were detected; LDL cholesterol (WT female mice; 11-month-old WT females): reduction; hippocampus histopathology (WT female mice; WT females): Increased cell activation; kidney histopathology (WT female mice; WT females): cellular eosinophilia and tubular epithelial hypertrophy; liver histopathology (hepatic steatosis seen in VEH) (WT female mice; WT females): also maintained; serum albumin (WT female mice; WT females): no alterations were detected; serum alkaline phosphatase (ALP) (WT female mice; WT females): no alterations were detected; serum creatinine (WT female mice; WT females): no alterations were detected; serum gamma-glutamyl transferase (GGT) (WT female mice; WT females): no alterations were detected; serum glutamic oxaloacetic transaminase (GOT) (WT female mice; WT females): no alterations were detected; serum urea (WT female mice; WT females): no alterations were detected; heart histopathology (WT female mice; WT females, vs VEH): No histopathological changes were observed
